ChEMBL document CHEMBL2169882, “Exploration of novel 3-substituted azetidine derivatives as triple reuptake inhibitors” (J Med Chem, 2012)
pIC50: −log10 of the molar value. Calls of active or inactive are those of the source. No cut-off for these calls is given here.

Experiments:
[1] = target: T1, Sodium-dependent noradrenaline transporter (Homo sapiens, UniProt P23975); conditions: HEK293, at 0.1 µM
[2] = target: T2, Sodium-dependent dopamine transporter (Homo sapiens, UniProt Q01959); conditions: HEK293, at 0.1 µM
T2 sequence (Q01959 whole entry): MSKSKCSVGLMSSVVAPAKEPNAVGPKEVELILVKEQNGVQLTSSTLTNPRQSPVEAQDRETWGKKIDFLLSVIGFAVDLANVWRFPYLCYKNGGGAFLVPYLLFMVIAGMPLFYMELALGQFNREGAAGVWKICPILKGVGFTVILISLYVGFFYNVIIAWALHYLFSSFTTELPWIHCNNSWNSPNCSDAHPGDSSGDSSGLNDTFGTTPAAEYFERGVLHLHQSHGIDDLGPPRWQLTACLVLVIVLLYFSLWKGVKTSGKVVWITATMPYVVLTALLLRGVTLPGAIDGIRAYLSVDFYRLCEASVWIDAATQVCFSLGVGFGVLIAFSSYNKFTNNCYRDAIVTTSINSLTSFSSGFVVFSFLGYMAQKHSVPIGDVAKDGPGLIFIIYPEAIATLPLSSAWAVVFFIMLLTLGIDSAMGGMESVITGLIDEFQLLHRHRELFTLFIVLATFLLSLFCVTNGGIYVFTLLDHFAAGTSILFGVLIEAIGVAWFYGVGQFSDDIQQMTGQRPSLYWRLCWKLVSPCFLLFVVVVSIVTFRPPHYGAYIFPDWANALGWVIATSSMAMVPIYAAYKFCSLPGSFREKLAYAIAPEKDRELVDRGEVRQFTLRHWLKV

[3] = target: T3, Sodium-dependent serotonin transporter (Homo sapiens, UniProt P31645); conditions: HEK293, at 0.1 µM
Target sequence in this assay (P31645 whole entry, looked up): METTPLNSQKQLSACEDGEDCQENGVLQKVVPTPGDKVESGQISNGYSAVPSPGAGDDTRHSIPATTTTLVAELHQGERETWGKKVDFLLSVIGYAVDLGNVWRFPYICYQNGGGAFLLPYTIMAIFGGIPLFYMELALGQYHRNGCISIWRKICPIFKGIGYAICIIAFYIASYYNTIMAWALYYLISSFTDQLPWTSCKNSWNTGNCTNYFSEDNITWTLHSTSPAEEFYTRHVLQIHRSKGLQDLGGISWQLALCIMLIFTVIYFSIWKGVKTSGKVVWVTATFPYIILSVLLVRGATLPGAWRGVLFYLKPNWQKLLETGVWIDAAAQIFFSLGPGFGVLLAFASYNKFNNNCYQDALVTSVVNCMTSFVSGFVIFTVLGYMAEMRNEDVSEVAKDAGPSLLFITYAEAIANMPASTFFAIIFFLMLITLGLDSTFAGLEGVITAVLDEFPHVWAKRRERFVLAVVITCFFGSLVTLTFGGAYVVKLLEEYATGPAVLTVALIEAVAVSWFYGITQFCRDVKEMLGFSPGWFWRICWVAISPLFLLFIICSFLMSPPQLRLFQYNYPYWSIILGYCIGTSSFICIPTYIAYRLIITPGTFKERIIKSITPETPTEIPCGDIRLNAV

[4] = target: T2, Sodium-dependent dopamine transporter; assay type: cell-based, HEK293
[5] = target: T1, Sodium-dependent noradrenaline transporter; assay type: cell-based, HEK293
[6] = target: T3, Sodium-dependent serotonin transporter; assay type: cell-based, HEK293
Target sequence in this assay (P31645 whole entry): as the sequence (P31645 whole entry, looked up) above

[7] = target: CYP3A4 (Homo sapiens, UniProt P08684); experiment: Inhibition of human recombinant CYP3A4 at 10 uM after 5 mins by fluorescence assay
CYP3A4, sequence (P08684 whole entry): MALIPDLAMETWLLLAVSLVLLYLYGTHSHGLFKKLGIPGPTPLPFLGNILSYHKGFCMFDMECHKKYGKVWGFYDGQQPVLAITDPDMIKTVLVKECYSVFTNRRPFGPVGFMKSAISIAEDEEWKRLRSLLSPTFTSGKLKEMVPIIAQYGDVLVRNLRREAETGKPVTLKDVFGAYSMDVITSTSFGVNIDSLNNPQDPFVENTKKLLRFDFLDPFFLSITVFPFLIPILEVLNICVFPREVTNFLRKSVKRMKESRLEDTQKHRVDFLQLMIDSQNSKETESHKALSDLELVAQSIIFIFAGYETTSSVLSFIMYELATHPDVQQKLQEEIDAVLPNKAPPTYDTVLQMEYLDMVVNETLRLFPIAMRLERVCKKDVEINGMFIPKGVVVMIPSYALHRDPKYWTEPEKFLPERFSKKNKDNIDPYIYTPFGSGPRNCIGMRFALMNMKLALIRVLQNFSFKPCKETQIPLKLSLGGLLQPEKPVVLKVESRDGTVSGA
In short: (§1)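 Single-point screen at 10 μM against human CYP2D6 or CYP3A4, using a VIVID CYP enzyme kit. Results were expressed as percentage inhibition.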

[8] = target: CYP2D6 (Homo sapiens, UniProt P10635); experiment: Inhibition of human recombinant CYP2D6 at 10 uM after 5 mins by fluorescence assay
CYP2D6, sequence (P10635 whole entry): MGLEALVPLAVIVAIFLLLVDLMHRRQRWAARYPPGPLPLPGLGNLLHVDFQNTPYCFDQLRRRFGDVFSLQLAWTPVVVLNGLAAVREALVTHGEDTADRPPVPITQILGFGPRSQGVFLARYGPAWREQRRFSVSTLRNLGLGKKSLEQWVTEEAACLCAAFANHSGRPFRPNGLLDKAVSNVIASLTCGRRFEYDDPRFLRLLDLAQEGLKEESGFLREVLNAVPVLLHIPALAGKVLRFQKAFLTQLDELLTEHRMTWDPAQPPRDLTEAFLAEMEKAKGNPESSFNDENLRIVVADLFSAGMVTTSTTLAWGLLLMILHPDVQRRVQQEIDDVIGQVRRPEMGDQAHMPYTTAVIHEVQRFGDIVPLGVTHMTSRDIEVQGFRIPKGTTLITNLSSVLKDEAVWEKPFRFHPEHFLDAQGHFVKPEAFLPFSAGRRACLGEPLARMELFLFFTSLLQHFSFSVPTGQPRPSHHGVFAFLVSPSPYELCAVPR
In short: as §1

[9] = AUC (all) in Sprague-Dawley rat at 1 mg/kg, iv; assay type: ADME, organism-based; parameters: dose 1 mg/kg, route intravenous; conditions: plasma
[10] = test system: Rattus norvegicus; experiment: Apparent volume of distribution during terminal phase in Sprague-Dawley rat at 1 mg/kg, iv; assay type: ADME, organism-based; parameters: dose 1 mg/kg, route intravenous; conditions: in vivo
[11] = Tmax in Sprague-Dawley rat at 2 mg/kg, po; assay type: ADME, organism-based; parameters: dose 2 mg/kg, route oral; conditions: in vivo
[12] = Ratio of drug level from brain to plasma in ICR mouse at 10 mg/kg, ip from 30 mins to 3 hrs by LC-MS/MS analysis; assay type: ADME, organism-based; parameters: dose 10 mg/kg, route intraperitoneal; conditions: read-out: BPR
[13] = Mean residence time ( 0 to t ) in Sprague-Dawley rat at 1 mg/kg, iv; assay type: ADME, organism-based; parameters: dose 1 mg/kg, route intravenous; conditions: in vivo
[14] = Apparent volume of distribution during terminal phase in Sprague-Dawley rat at 2 mg/kg, po; assay type: ADME, organism-based; parameters: dose 2 mg/kg, route oral; conditions: in vivo, read-out: Vz/F
[15] = AUC (all) in Sprague-Dawley rat at 2 mg/kg, po; assay type: ADME, organism-based; parameters: dose 2 mg/kg, route oral; conditions: plasma
[16] = Cmax in Sprague-Dawley rat at 2 mg/kg, po; assay type: ADME, organism-based; parameters: dose 2 mg/kg, route oral; conditions: in vivo
[17] = Mean residence time ( 0 to t ) in Sprague-Dawley rat at 2 mg/kg, po; assay type: ADME, organism-based; parameters: dose 2 mg/kg, route oral; conditions: in vivo
[18] = Apparent oral clearance in Sprague-Dawley rat at 2 mg/kg, po; assay type: ADME, organism-based; parameters: dose 2 mg/kg, route oral; conditions: in vivo
[19] = Cmax in Sprague-Dawley rat at 1 mg/kg, iv; assay type: ADME, organism-based; parameters: dose 1 mg/kg, route intravenous; conditions: in vivo
[20] = Terminal half life in Sprague-Dawley rat at 2 mg/kg, po; assay type: ADME, organism-based; parameters: dose 2 mg/kg, route oral; conditions: in vivo, read-out: beta t1/2 (converted)
[21] = test system: Rattus norvegicus; experiment: AUC (infinity) in Sprague-Dawley rat at 2 mg/kg, po; assay type: ADME, organism-based, Plasma; parameters: time infinity, dose 2 mg/kg, route oral; conditions: in vivo
[22] = Apparent oral clearance in Sprague-Dawley rat at 1 mg/kg, iv; assay type: ADME, organism-based; parameters: dose 1 mg/kg; conditions: in vivo
[23] = Terminal half life in Sprague-Dawley rat at 1 mg/kg, iv; assay type: ADME, organism-based; parameters: dose 1 mg/kg, route intravenous; conditions: in vivo, read-out: beta t1/2 (converted)
[24] = test system: Rattus norvegicus; experiment: Oral bioavailability in Sprague-Dawley rat at 2 mg/kg; assay type: ADME, organism-based; conditions: in vivo
[25] = test system: Rattus norvegicus; experiment: AUC (infinity) in Sprague-Dawley rat at 1 mg/kg, iv; assay type: ADME, organism-based, Plasma; parameters: time infinity, dose 1 mg/kg, route intravenous; conditions: in vivo
[26] = target: Voltage-gated inwardly rectifying potassium channel KCNH2 (Homo sapiens, UniProt Q12809); experiment: Inhibition of human ERG expressed in CHOK1 cells by patch clamp technique; assay type: cell-based, CHO-K1
Voltage-gated inwardly rectifying potassium channel KCNH2, sequence (Q12809 whole entry): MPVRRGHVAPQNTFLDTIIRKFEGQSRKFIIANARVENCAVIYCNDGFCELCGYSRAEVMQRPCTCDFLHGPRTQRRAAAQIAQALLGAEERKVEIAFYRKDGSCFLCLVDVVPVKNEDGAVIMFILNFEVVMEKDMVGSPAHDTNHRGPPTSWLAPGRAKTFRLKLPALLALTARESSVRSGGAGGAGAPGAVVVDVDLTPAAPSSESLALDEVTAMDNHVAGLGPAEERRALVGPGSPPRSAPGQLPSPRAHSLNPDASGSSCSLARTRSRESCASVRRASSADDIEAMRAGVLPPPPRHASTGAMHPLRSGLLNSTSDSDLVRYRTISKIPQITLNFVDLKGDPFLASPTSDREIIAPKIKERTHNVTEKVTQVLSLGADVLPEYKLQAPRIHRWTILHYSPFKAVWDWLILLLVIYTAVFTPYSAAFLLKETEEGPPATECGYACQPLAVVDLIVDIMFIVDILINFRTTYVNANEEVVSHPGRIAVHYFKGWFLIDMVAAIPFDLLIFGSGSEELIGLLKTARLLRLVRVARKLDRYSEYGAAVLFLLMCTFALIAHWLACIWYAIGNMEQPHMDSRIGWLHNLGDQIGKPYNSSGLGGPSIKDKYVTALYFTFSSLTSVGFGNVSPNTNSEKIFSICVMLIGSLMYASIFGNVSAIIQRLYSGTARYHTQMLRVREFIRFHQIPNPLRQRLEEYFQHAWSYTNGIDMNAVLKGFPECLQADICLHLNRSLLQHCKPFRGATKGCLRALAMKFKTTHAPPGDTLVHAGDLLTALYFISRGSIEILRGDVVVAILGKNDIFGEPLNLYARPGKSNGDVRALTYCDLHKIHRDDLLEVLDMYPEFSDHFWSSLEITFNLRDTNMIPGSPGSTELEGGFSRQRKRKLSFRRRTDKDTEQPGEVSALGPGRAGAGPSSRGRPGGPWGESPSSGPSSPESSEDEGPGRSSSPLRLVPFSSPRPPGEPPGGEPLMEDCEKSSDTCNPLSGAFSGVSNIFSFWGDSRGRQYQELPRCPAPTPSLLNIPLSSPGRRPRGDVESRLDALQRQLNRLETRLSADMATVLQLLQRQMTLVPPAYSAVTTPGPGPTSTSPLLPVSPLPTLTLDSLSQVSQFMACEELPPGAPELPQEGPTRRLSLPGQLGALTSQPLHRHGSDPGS

[27] = test system: Liver microsomes; experiment: Stability in human liver microsomes assessed as compound remaining at 1 uM after 0.5 hrs by BD Gentest assay; assay type: ADME, Microsome
[28] = test system: Mus musculus; experiment: Antidepressant activity in iv dosed ICR mouse assessed as reduction in immobility time dosed 0.5 hrs before forced swimming test; assay type: functional, organism-based
In short: (§2)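 ICR mice were tested in the Porsolt forced swimming test with a 30 min pretreatment. Doses were 2.5, 5.0 and 10.0 mg/kg IV or 10, 20 and 40 mg/kg PO. Read-out was immobility time, compared with vehicle. Venlafaxine was the positive control.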

[29] = test system: Mus musculus; experiment: Antidepressant activity in po dosed ICR mouse assessed as reduction in immobility time dosed 0.5 hrs before forced swimming test; assay type: functional, organism-based
In short: as §2

[30] = test system: Mus musculus; experiment: Antidepressant activity in ICR mouse assessed as reduction in immobility time at 10 mg/kg, iv after 0.5 hrs by forced swimming test; assay type: functional, organism-based; parameters: dose 10 mg/kg
In short: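 ICR mice; forced swimming test following Porsolt's method. Intravenous dosing 0.5 h before the test at 2.5, 5.0 and 10.0 mg/kg. Read-out was immobility time, compared with vehicle-treated mice.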

T1 sequence (P23975 whole entry): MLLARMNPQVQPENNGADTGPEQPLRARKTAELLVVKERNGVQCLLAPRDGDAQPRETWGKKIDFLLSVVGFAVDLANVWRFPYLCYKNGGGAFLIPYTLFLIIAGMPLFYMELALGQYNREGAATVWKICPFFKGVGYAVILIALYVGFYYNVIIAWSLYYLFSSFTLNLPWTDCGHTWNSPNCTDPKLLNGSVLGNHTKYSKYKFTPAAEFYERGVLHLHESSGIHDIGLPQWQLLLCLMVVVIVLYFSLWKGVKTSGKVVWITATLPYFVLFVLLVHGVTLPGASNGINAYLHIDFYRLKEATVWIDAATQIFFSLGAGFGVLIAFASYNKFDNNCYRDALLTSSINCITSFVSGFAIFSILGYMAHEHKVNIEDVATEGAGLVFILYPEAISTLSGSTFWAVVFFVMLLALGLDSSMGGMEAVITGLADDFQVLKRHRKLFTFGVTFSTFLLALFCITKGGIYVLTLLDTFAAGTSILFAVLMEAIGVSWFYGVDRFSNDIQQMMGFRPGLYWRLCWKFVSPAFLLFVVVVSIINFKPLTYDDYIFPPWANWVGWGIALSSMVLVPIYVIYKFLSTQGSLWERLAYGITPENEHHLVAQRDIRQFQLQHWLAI

OC(c1ccccc1)C1CNC1 (centres undefined)
inhibition [1]: 0.2% | inhibition [2]: 3.9% | inhibition [3]: 1.7%

Clc1ccc(C(Oc2ccccc2)C2CNC2)cc1Cl (centres undefined)
inhibition [1]: 89% | inhibition [2]: 58% | inhibition [3]: 16%

CNCCC(Oc1ccccc1OC)c1ccccc1 (centres undefined)
inhibition [2]: 9.8% | inhibition [3]: 9.9%

CCOC(c1ccc(Cl)cc1)C1CNC1 (centres undefined)
inhibition [1]: 10% | inhibition [2]: 7.3% | inhibition [3]: 4.6%

Fc1cc(C(Oc2ccccc2F)C2CNC2)ccc1Cl (centres undefined)
inhibition [1]: 81% | inhibition [2]: 29% | inhibition [3]: 41%

Clc1ccc(C(OCc2ccccc2)C2CNC2)cc1 (centres undefined)
inhibition [1]: 16% | inhibition [2]: 5.7% | inhibition [3]: 12%

Fc1ccc(C(OCCN2CCN(CCCc3ccccc3)CC2)c2ccc(F)cc2)cc1
inhibition [1]: -5.9% | inhibition [3]: 1.9%

Clc1ccc(OC(c2ccc3ccccc3c2)C2CNC2)cc1Cl (centres undefined)
inhibition [1]: 79% | pIC50 [4]: 7.27 | inhibition [2]: 68% | pIC50 [5]: 7.80 | pIC50 [6]: 7.46 | inhibition at 5 min, 10 µM [7]: 41% | inhibition [3]: 28% | inhibition at 5 min, 10 µM [8]: 25%

CCCOC(c1ccc2ccccc2c1)C1CNC1.Cl (centres undefined)
inhibition [1]: 87% | pIC50 [4]: 7.14 | inhibition [2]: 48% | pIC50 [5]: 7.92 | AUC [9]: 211 ng·h/mL | Vz/F [10]: 4.8 L/kg | Tmax [11]: 1 h | Kp [12]: 0.86 | MRT last [13]: 0.9 h | pIC50 [6]: 8.17 | Vd/F [14]: 249 L/kg | AUC [15]: 23.9 ng·h/mL | Cmax [16]: 7.3 ng/mL | MRT last [17]: 2.2 h | CL/F [18]: 775 mL/min/kg | Cmax [19]: 198 ng/mL | half-life [20]: 4.8 h | AUC [21]: 49.4 ng·h/mL | CL/F [22]: 78.3 mL/min/kg | half-life [23]: 0.7 h | F [24]: 5.7% | AUC [25]: 214.6 ng·h/mL | pIC50 [26]: 6.01 | Stability [27]: Stable | inhibition [3]: 77%

Cl.c1ccc(OC(c2ccc3ccccc3c2)C2CNC2)cc1 (centres undefined)
inhibition [1]: 90% | pIC50 [4]: 7.46 | inhibition [2]: 64% | pIC50 [5]: 8.51 | AUC [9]: 153 ng·h/mL | Activity [28]: Dose-dependent effect | Vz/F [10]: 13.1 L/kg | Tmax [11]: 1.3 h | Kp [12]: 2.7 | MRT last [13]: 1.73 h | pIC50 [6]: 8.08 | Vd/F [14]: 241 L/kg | AUC [15]: 17.9 ng·h/mL | Cmax [16]: 5.6 ng/mL | MRT last [17]: 2 h | inhibition at 5 min, 10 µM [7]: 12% | Activity [29]: Dose-dependent effect | CL/F [18]: 812 mL/min/kg | Cmax [19]: 112 ng/mL | half-life [20]: 3.3 h | AUC [21]: 41.7 ng·h/mL | CL/F [22]: 107 mL/min/kg | half-life [23]: 1.4 h | F [24]: 5.8% | AUC [25]: 159.7 ng·h/mL | Activity [30]: Active | Stability [27]: Stable | inhibition [3]: 64% | inhibition at 5 min, 10 µM [8]: 16%

c1ccc(OC(c2ccccc2)C2CNC2)cc1 (centres undefined)
inhibition [1]: 18% | inhibition [2]: 9.3% | inhibition [3]: 25%

OC(c1ccc(Cl)cc1)C1CNC1 (centres undefined)
inhibition [1]: 3.5% | inhibition [2]: 2.1% | inhibition [3]: 2%

COC(c1ccccc1)C1CNC1 (centres undefined)
inhibition [1]: 1.5% | inhibition [2]: 2.2% | inhibition [3]: 3.3%

Clc1ccc(C(OCc2ccccc2)C2CNC2)cc1Cl (centres undefined)
inhibition [1]: 30% | inhibition [2]: 12% | inhibition [3]: 12%

COC(c1ccc(Cl)cc1)C1CNC1 (centres undefined)
inhibition [1]: 7.7% | inhibition [2]: 2.6% | inhibition [3]: 3.9%

Fc1cc(C(Oc2ccccc2)C2CNC2)ccc1Cl (centres undefined)
inhibition [1]: 76% | pIC50 [4]: 6.83 | inhibition [2]: 30% | pIC50 [5]: 7.68 | pIC50 [6]: 6.85 | inhibition [3]: 49%

CCCOC(c1ccc(Cl)c(Cl)c1)C1CNC1 (centres undefined)
inhibition [1]: 87% | pIC50 [4]: 7.49 | inhibition [2]: 74% | pIC50 [5]: 8.00 | pIC50 [6]: 7.36 | inhibition [3]: 39%

COc1ccc(C(CN(C)C)C2(O)CCCCC2)cc1 (centres undefined)
Activity [30]: Active

c1ccc(COC(c2ccccc2)C2CNC2)cc1 (centres undefined)
inhibition [1]: 9.4% | inhibition [2]: 2% | inhibition [3]: 12%

CCOC(c1ccccc1)C1CNC1 (centres undefined)
inhibition [1]: 4.5% | inhibition [2]: 3% | inhibition [3]: 4%

CCOC(c1ccc(Cl)c(Cl)c1)C1CNC1 (centres undefined)
inhibition [1]: 49% | inhibition [2]: 30% | inhibition [3]: 28%

Clc1ccc(C(Oc2ccccc2)C2CNC2)cc1 (centres undefined)
inhibition [1]: 68% | inhibition [2]: 36% | inhibition [3]: 22%

COC(c1ccc(Cl)c(Cl)c1)C1CNC1 (centres undefined)
inhibition [1]: 47% | inhibition [2]: 22% | inhibition [3]: 16%
